High-throughput results (PubChem)
PostGolgi yeast: phenotypic screen on post-Golgi transport, primary screen; post-Golgi transport phenotypic cell assay; inhibition, % at 10 µM; actives 0.9% (n = 98,000); AID 739, 2007;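 also: yeast cells grown in 1536-well plates; yeast grown about 18 h at 30C before absorbance read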
tolC growth inh: growth inhibitors of E. coli tolC mutant, primary screen, strain BW25113 ΔtolC::kan, 384-well. OD615. growth inhibition, % at 10 µM (by protocol). actives 2.2% (n = 65,000);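 active = growth inhibition at or above a cutoff equal to the mean over every tested compound plus 3 SD, cut at about 60% in these data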;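 also: growth measured after 20 h incubation at 37 °C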
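Test system: E. coli BW25113 ΔtolC::kan bacteria | Medium: Kanamycin-containing LB broth (50 µg/mL) | Dosing: One dose of 10 µM final | Times: 20 h incubation with compound, 37 °C | Detection: Optical density read at 615 nm | Read-out basis: Percent growth inhibition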
E coli WT exp: growth inhibitors of wild-type E. coli, primary screen, strain BW25113, expanded library, OD600; OD600 absorbance; growth inhibition, % at 100 µM; actives 0.15% (n = 98,000); AID 710, 2007;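 active = growth inhibition above about 50% at one test dose, limit read from the data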;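 also: growth measured after 20 h incubation at 37 °C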
Cav3 T inh: Cav3.2 calcium influx blockers – cell-based, Fluo-4 calcium fluorescence, FDSS, MLSMR library, primary screen; Cav3.2-expressing cells; hits give low values; actives 4% (n = 100,000); B-score at 10 µM;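 active = single-dose well whose peak fluorescence ratio is a statistical outlier from its plate by either plate-standardised score or position-corrected B-score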
Target sequence (O95180 whole entry, looked up): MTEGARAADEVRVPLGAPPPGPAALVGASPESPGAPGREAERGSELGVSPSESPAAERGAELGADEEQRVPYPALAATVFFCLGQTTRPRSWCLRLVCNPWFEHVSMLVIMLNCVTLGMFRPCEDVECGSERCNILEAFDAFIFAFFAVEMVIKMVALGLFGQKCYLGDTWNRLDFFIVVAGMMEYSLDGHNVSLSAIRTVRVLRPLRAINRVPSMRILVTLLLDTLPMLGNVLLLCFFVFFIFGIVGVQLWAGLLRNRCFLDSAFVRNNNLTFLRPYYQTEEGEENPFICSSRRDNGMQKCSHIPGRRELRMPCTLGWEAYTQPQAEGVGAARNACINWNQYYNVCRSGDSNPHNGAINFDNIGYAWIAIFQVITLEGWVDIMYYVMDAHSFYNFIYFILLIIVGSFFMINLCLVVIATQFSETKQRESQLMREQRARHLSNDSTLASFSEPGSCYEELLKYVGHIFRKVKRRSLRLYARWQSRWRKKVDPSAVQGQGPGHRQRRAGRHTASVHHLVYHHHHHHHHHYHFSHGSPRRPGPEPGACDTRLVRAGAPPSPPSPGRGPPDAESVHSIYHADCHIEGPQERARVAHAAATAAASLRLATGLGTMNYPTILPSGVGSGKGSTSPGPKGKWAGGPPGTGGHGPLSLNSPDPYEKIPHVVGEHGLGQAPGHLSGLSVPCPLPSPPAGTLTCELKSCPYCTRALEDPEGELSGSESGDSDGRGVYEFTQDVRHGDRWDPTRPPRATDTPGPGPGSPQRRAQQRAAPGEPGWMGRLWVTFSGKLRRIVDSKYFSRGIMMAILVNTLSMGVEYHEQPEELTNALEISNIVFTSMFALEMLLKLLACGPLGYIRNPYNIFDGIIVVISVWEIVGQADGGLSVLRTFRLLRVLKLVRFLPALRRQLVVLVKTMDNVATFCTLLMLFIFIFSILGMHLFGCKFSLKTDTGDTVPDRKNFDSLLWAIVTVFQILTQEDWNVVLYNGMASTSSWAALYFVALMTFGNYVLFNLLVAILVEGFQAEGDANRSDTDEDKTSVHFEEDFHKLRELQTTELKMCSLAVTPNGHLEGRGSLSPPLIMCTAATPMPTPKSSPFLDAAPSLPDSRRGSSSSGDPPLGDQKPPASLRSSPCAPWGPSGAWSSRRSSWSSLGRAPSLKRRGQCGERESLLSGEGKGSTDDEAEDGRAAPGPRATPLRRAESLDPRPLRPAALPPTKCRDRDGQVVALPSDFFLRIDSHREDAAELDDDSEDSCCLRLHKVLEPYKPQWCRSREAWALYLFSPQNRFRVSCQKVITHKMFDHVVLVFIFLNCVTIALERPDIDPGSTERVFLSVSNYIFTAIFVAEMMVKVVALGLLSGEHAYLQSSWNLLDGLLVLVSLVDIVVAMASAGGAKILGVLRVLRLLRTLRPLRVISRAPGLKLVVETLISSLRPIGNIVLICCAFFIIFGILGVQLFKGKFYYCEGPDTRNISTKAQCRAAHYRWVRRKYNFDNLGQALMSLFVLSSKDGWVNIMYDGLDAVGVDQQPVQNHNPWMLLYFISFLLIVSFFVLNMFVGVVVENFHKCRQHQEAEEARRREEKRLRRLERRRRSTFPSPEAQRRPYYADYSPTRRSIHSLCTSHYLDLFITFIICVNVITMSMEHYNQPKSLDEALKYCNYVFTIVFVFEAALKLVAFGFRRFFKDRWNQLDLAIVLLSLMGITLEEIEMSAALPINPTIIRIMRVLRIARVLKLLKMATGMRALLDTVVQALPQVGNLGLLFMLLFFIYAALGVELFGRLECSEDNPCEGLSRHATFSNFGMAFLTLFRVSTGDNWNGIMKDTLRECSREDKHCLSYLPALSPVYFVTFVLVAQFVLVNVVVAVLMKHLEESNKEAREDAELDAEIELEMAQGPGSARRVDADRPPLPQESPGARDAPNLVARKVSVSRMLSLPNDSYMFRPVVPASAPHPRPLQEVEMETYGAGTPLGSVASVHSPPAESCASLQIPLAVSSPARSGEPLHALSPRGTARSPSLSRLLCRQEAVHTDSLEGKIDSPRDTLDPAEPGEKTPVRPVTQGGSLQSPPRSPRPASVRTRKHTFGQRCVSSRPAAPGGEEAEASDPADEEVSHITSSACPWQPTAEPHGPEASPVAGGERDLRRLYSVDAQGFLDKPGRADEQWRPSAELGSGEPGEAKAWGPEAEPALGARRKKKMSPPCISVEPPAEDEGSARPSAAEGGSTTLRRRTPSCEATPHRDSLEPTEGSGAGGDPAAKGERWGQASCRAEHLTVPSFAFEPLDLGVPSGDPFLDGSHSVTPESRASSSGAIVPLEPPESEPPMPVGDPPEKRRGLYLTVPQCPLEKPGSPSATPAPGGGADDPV
PostGolgi ctrl: growth inhibition of yeast control strain, primary screen, counter-screen for post-Golgi transport modulator project. efflux-deficient yeast background strain, growth absorbance A615, 16 h. inhibition, % at 10 µM. actives 5% (n = 98,000). AID 738, 2007
Each line names hits and unclear results; the compound was inactive in the other large screens. Compounds with a hit are over-represented: about 8.4% of the library has one in this group of screens. Rule as the data show it, unless noted: active = inhibition above about 30%; inactive = the rest.

CN1c2ccccc2C(C)(C)[C@]12C=Cc1cc(O)ccc1O2	none (no result: tolC growth inh)
O=C(NC1CC1)C1CCN(Cc2cnn(-c3ccccc3)c2-n2cccc2)CC1	none (no result: tolC growth inh)
COc1ccc(CNC(=O)C(OC(C)=O)c2ccccn2)cc1 (stereo not drawn)	none
C=CCN(C(=O)CNC(=O)c1ccco1)C(C(=O)NC1CCCCC1)c1ccc(OC)cc1OC (stereo not drawn)	none
COC(=O)c1sc(N2C(=O)C(O)=C(C(=O)c3ccc(C)o3)C2c2ccc(F)cc2)nc1C (stereo not drawn)	tolC growth inh 65, Cav3 T inh -4.9
CCC1CCCCN1Cc1ccc(OC)c(C)c1C (stereo not drawn)	none (no result: tolC growth inh)
CC1(C)N=C(SCC(=O)Nc2ccc(Cl)cc2)C(c2ccc(Cl)cc2)=N1	none (no result: tolC growth inh)
CCSc1nnc(-c2sc3nnc(-c4ccccc4)c(-c4ccccc4)c3c2N)o1	Cav3 T inh -5.6 (no result: tolC growth inh)
COc1cccc(-c2csc(N3CCN(C(=O)Nc4ccc(F)cc4)CC3)n2)c1	Cav3 T inh -6.5 (no result: PostGolgi yeast, tolC growth inh, E coli WT exp, PostGolgi ctrl)
CCOc1nc2ccccc2nc1NS(=O)(=O)c1ccccc1	none
N#CCSc1nc2scc(-c3cccs3)c2c(=O)n1CCc1ccccc1	PostGolgi ctrl 32
Cn1cc(C[C@H](NC(=O)OC(C)(C)C)C(=O)N[C@H](CO)Cc2ccccc2)c2ccccc21	none (no result: PostGolgi yeast, tolC growth inh, E coli WT exp, PostGolgi ctrl)
O=C(Cn1ccc2ccccc2c1=O)NCCC(=O)Nc1ccc2c(c1)OCCO2	none
Cc1ccc2c(c1)-c1cc(C)nn1C(c1sccc1C)N2 (stereo not drawn)	PostGolgi ctrl 30
CCc1nc2scc(-c3cccs3)c2c(=O)o1	none (no result: PostGolgi yeast, tolC growth inh, E coli WT exp, PostGolgi ctrl)
FC(F)(F)c1nc(-c2cccs2)ncc1-c1nnnn1-c1ccc(Cl)cc1	PostGolgi ctrl 53 (no result: tolC growth inh)
O=C(Nc1nc2c(s1)C(=O)CCC2)c1ccccc1	none
CCCCNC(=O)c1onc(CSc2cccc3ccccc23)c1C(=O)O	Cav3 T inh -3.1 (no result: tolC growth inh)
COc1ccc(S(=O)(=O)N(CCc2ccccc2)CC(=O)NC(C)C)cc1	none (no result: tolC growth inh)
O=c1c2ccccc2oc2nc(-c3ccco3)n(Cc3ccccc3)c(=O)c12	none
CC(c1ccc(F)cc1)n1c(-c2ccc3ccccc3n2)n[nH]c1=S (stereo not drawn)	PostGolgi ctrl 36 (no result: tolC growth inh)
COc1cccc(-c2nc(N3CCC(C)CC3)c3ccccc3n2)c1O	PostGolgi ctrl 72
CCn1c(NCc2cc(OC)ccc2OC)nc2ccccc21	none
Cc1ccc(-c2nnn(CC(=O)N(Cc3cccs3)C(C(=O)NC(C)(C)C)c3ccco3)n2)o1 (stereo not drawn)	tolC growth inh 68.6
O=C(NC1CCCCC1)N1CCSC1=Nc1ccccc1	Cav3 T inh -4, PostGolgi ctrl 50
Cc1cccc(-c2nnc(SCC(=O)Nc3nc4c(s3)CCCC4)n2C)c1	none (no result: PostGolgi yeast, tolC growth inh, E coli WT exp, PostGolgi ctrl)
c1csc(-c2noc(COc3ccc4c(c3)CCCC4)n2)c1	tolC growth inh 61
Nc1nc(SCC(=O)C23CC4CC(CC(C4)C2)C3)n[nH]1	none
Cc1cc(/C=C(/C#N)C(=O)Nc2ccccc2)c(C)n1-c1cccnc1	none (no result: tolC growth inh)
CC(=O)OCCCNc1cc(Sc2nc3ccccc3s2)c2nonc2c1[N+](=O)[O-]	PostGolgi ctrl 43 (no result: tolC growth inh)
CC(C)(C)c1ccc(C(O)CCCN2CCC(C(O)(c3ccccc3)c3ccccc3)CC2)cc1 (stereo not drawn)	Cav3 T inh -4.8 (no result: PostGolgi yeast, E coli WT exp, PostGolgi ctrl)
Cc1ccccc1NC(=O)Cn1nc(-c2ccccc2)nc1-c1ccccc1	none (no result: tolC growth inh)
O=S(=O)(c1cccc(-c2nc3ccccc3s2)c1)N1CCOCC1	PostGolgi ctrl 30 (no result: tolC growth inh)
Cc1ccc(N(CC(=O)NCc2ccco2)S(=O)(=O)c2ccccc2)cc1	none
COc1ccc(-n2c(Cc3cccn3C)nnc2SCC(=O)NCc2ccccc2Cl)cc1	none
COc1ccc(C(=O)Nc2cccc(-c3nnc(-c4ccco4)o3)c2)cc1	PostGolgi ctrl 31 (no result: tolC growth inh)
N#Cc1cc2c(nc1SCC(O)CS(=O)(=O)Cc1ccc(Cl)cc1)CCCC2 (stereo not drawn)	PostGolgi ctrl 36 (no result: tolC growth inh)
CCN(CC)N=Nc1[nH]nc2nc(C)cc(C)c12	E coli WT exp 63 (no result: tolC growth inh)
CCOC(=O)N1CCN(c2ncnc3c2[nH]c2ccc(OC)cc23)CC1	PostGolgi ctrl 37
CN(C)S(=O)(=O)Oc1cccc(C(=O)Nc2ccc(Cl)c(Cl)c2)c1	PostGolgi ctrl 36.3 (no result: tolC growth inh)
CCOc1ccc2nc(N3CCC(C(=O)N4CCN(c5ccccn5)CC4)CC3)sc2c1	PostGolgi ctrl 43
O=c1c(-c2nnc(SCc3ccc(Cl)cc3)o2)cccn1Cc1ccccc1	PostGolgi ctrl 61 (no result: tolC growth inh)
Cn1cc(C(c2ccccn2)c2cn(C)c3ccccc23)c2ccccc21	Cav3 T inh -6.6, PostGolgi ctrl 53 (no result: tolC growth inh)
CCOC(=O)C(C(=O)Nc1nc2ccccc2s1)C1CCCCC1 (stereo not drawn)	Cav3 T inh -7.8 (no result: tolC growth inh)
COCCn1c(=S)[nH]c2cc(C(=O)NC(C)C)ccc2c1=O	none (no result: tolC growth inh)
O=C(OCCN1CCN(c2ncc(C(F)(F)F)cc2Cl)CC1)c1ccc(Cl)cc1	PostGolgi ctrl 31 (no result: tolC growth inh)
CCCCNC(=O)c1onc(CSc2cccc(OCC)c2)c1C(=O)O	none (no result: tolC growth inh)
O=C(CCSc1ccc(Cl)c(Cl)c1)NC12CC3CC(CC(C3)C1)C2	Cav3 T inh -5.9, PostGolgi ctrl 39 (no result: tolC growth inh)
Cc1ccc2nc(SCc3ccc([N+](=O)[O-])cc3)[nH]c2c1	Cav3 T inh -5.8 (no result: tolC growth inh)
Cc1cccc(NC(=O)C2=C(O)c3ccccc3N(C)S2(=O)=O)c1	none (no result: tolC growth inh)
CCN1CCN(c2nc3sc4c(c3c3ncnn23)CC(C)CC4)CC1 (stereo not drawn)	none
CCCCCCn1c(CN2CCN(C(=O)OCC)CC2)nc2c1c(=O)n(C)c(=O)n2C	none (no result: PostGolgi yeast, E coli WT exp, PostGolgi ctrl)
O=C(COc1ccccc1Br)NCc1ccccn1	PostGolgi ctrl 32 (no result: tolC growth inh)
O=C1CCCC2=C1C(c1ccc(Cl)cc1)N1C(=O)CCSC1=N2 (stereo not drawn)	none (no result: PostGolgi yeast, tolC growth inh, E coli WT exp, PostGolgi ctrl)
COc1ccc(S(=O)(=O)NCCOc2ccccc2)cc1OC	PostGolgi ctrl 33
CC(=O)c1ccc(N2C(=O)C3C(C2=O)C(C(=O)c2ccc(Cl)cc2)N2CCCC32)cc1 (stereo not drawn)	none
O=C(Nc1ccccc1-c1nnc(SCc2ccc(Cl)cc2)o1)c1ccccc1	Cav3 T inh -4.2 (no result: tolC growth inh)
C=CCn1c(SCC(=O)N2CC(=O)Nc3ccccc32)nc2scc(-c3ccccc3)c2c1=O	Cav3 T inh -7.2 (no result: tolC growth inh)
Cc1ccc(C(=O)NCCSc2c(C)[nH]c3ccccc23)cc1[N+](=O)[O-]	Cav3 T inh -6.9 (no result: PostGolgi yeast, tolC growth inh, E coli WT exp, PostGolgi ctrl)
CCCC(=O)Nc1nc2ccc3nc(C)sc3c2s1	none
CCC(C)n1c(=O)c(C(=O)Nc2ccccc2S(N)(=O)=O)c(O)c2ccccc21 (stereo not drawn)	tolC growth inh 83, Cav3 T inh -3.4, PostGolgi ctrl 30
O=C(Cn1cc2c(n1)CCCC2)NCCCN1CCN(c2ccccc2F)CC1	none
CCC(C)(C)NC(=O)C(c1cccc(OC)c1)N(C(=O)c1ccn[nH]1)c1cccc(OC)c1 (stereo not drawn)	Cav3 T inh -5.1
